The LD50 is the dose at which mortality reaches 50%. Low readings indicate a more toxic substance, high ones a less toxic substance.

One series has as its system C-33-A. Description: Antiproliferative activity against human C33A cells assessed as reduction in cell viability at 2 to 4 uM incubated up to 72 hrs by CellTiter-Glo assay. The format is functional, cell-based.
In a further series the test system is HeLa. The series can be described thus: Antiproliferative activity against human HeLa cells assessed as reduction in cell viability at 2 to 4 uM incubated up to 72 hrs by CellTiter-Glo assay. The format is functional, cell-based.
The subject of the next series is SiHa. Description: Antiproliferative activity against human SiHa cells assessed as reduction in cell viability at 2 to 4 uM incubated up to 72 hrs by CellTiter-Glo assay. The format is functional, cell-based. For orientation: ATP-based viability assays read luminescence as a measure of living cells.
A further series has as its system Ca-Ski. The series can be described thus: Antiproliferative activity against human CaSki cells assessed as reduction in cell viability at 2 to 4 uM incubated up to 72 hrs by CellTiter-Glo assay. The format is functional, cell-based.
Series [1] concerns the target T1, Homeobox protein SIX1 (Homo sapiens) (UniProt Q15475).
T1 sequence (whole entry): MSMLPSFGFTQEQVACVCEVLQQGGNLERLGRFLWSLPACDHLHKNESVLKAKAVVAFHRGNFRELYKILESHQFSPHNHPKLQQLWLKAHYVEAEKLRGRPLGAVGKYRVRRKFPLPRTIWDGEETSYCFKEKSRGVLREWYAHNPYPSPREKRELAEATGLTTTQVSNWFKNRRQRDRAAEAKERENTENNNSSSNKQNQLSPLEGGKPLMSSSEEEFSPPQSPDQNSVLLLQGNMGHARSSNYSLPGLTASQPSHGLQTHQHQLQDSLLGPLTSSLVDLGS
Description: Inhibition of SIX1 in human C33A cells at 40 uM after 48 hrs by Western blot analysis. The format is cell-based. The conditions noted are these: C-33-A. The essentials:
(§1)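 Cells seeded at 1 × 10^6 per 100 mm dish and treated next day at 10, 20 or 40 μM for 48 h. Harvested by trypsinization, PBS-washed, and lysed in RIPA buffer with protease inhibitors. Equal protein by colorimetric assay went to SDS-PAGE and PVDF. Primary antibody 1:500, blocked and diluted in 5% nonfat milk/TBST (SIX1) or 3% BSA (CK2α). HRP secondary 1:2000; chemiluminescent detection.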

The target of series [2] is T1, Homeobox protein SIX1 (Homo sapiens). Description: Inhibition of SIX1 in human SiHa cells at 40 uM after 48 hrs by Western blot analysis. The format is cell-based. The essentials: as §1
For orientation: A western blot detects proteins with antibodies after separation by electrophoresis.

Series [3] has the same target. Description: Inhibition of SIX1 in human HeLa cells at 40 uM after 48 hrs by Western blot analysis. The format is cell-based. The essentials:
as §1

The target is the same in series [4]. Description: Inhibition of SIX1 in human CaSki cells at 40 uM after 48 hrs by Western blot analysis. The format is cell-based. Particulars: Ca-Ski. The essentials:
as §1

The target of series [5] is Casein kinase II subunit alpha (Homo sapiens) (UniProt P68400). Particulars: C-33-A, 40 uM.
Sequence of Casein kinase II subunit alpha (Homo sapiens) (P68400 whole entry, looked up): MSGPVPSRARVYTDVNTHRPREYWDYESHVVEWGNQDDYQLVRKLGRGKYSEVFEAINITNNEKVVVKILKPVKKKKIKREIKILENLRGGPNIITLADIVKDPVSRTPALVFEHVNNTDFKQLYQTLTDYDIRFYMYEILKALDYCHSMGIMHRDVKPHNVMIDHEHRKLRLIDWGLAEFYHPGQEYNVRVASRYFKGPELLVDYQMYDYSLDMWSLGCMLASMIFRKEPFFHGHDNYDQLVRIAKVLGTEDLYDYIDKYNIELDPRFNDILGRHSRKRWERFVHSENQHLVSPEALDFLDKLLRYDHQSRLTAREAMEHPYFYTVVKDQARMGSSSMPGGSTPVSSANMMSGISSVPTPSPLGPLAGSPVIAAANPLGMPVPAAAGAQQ
The target is the same in series [6]. Particulars: HeLa, 40 uM.
Series [7] shares this target. The conditions noted are these: SiHa, 40 uM.
Series [8] has the same target. Particulars: Ca-Ski, 40 uM.
The nature of series [9]: Toxicity in po dosed mouse. The format is organism-based. The conditions noted are these: in vivo.
In another series the test system is Keratinocyte. The series can be described thus: Cytotoxicity against human Keratinocytes assessed as reduction in cell viability at 4 uM incubated up to 72 hrs by trypan blue staining based cell counting assay.

The source made the active and inactive calls. No cut-off for these calls is given here.

Consider `O[C@]12C=C([C@H]3NCCc4c3[nH]c3ccccc43)[C@@H]3CCN(CCCC/C=C\CC1)C[C@@]31C[C@@H]3/C=C\CCCCN3[C@H]12`, for which the result in the series with C-33-A, in the series with HeLa, with SiHa and in the series on Ca-Ski was inactive.

Consider `O=C1CCCN2[C@@H](CC1)C[C@]13CN4CCCC/C=C\CC[C@](O)(C=C(c5nccc6c5[nH]c5c(O)cccc56)[C@@H]1CC4)[C@H]23`, for which the result in the series with C-33-A, with HeLa, in the series on SiHa and in the series on Ca-Ski was inactive.

As to `O=c1cc(-c2ccc(O)cc2)oc2cc(O)cc(O)c12`, the inhibition result in [1], in series [2], in [3], in series [4], in [5] and in series [6] was “Active” throughout. The inhibition entry in [7] and in [8] was “Active” each time.

Compound `CC(=O)Nc1ccc(O)cc1` [ACETAMINOPHEN] came in with an LD50 in series [9] of 338 mg/kg.

On to `Oc1cccc2c1[nH]c1c(C3=C[C@@]4(O)CC/C=C\CCCCN5CC[C@@H]3[C@]3(C[C@@H]6/C=C\CCCCN6[C@H]34)C5)nccc12`, for which the outcome with C-33-A, with HeLa, in the series with SiHa and in the series with Ca-Ski was Active. For the same compound, the Activity result in the series with Keratinocyte is “Toxic”.

Turning to `O=CC1=C[C@@]2(O)CC/C=C\CCCCN3CC[C@@H]1[C@]1(C[C@@H]4/C=C\CCCCN4[C@H]12)C3`, the result in the series on C-33-A, with HeLa, in the series with SiHa and with Ca-Ski was inactive.
